Results on 33 molecules are retold here after ChEMBL document CHEMBL3259681, “Structure-activity relationship refinement and further assessment of 4-phenylquinazoline-2-carboxamide translocator protein ligands as antiproliferative agents in human glioblastoma tumors” (J Med Chem, 2014).

The structures appear in SMILES notation. pIC50, pKi: −log10 of the molar value. Calls of active or inactive are those of the source. The rule behind the calls is not given here.

The target of one experiment is Translocator protein (Rattus norvegicus, UniProt P16257). In words: Displacement of [3H]PK11195 from TSPO in rat kidney mitochondrial membranes. The format is cell membranes. For orientation: Displacement assays read how much labelled ligand stays bound in the presence of the test substance.
Chain of Translocator protein (P16257 whole entry, looked up): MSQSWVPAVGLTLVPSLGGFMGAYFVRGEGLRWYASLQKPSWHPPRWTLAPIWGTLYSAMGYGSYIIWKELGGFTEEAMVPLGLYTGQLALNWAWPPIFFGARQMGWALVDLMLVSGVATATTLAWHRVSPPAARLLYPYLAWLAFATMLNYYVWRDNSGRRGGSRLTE
Experiment [1] is filed under the species Homo sapiens. In words: Binding affinity to Central-type benzodiazepine receptor (unknown origin).
The species named for experiment [2] is Homo sapiens. In words: Cytotoxicity against human U-343 MGa cells assessed as decrease in cell viability at 50 uM after 24 hrs by colorimetric viability MTS assay. The class given is functional, cell-based. In short, it runs like this: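 U343 cells in MEM with 10% FBS were seeded ~4.5 × 10³/well and grown 24 h. They were then exposed 24 h to 50 μM compound in complete medium; DMSO or EtOH vehicle was ≤1%. Viable cells were read by MTS colorimetric conversion as percent of vehicle control. Measurements in duplicate; mean ± SEM of three determinations.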
In general terms: Formazan colour is commonly taken as a measure of viable cells.

Experiment [3] is described as follows: (§1) Cytotoxicity against human U-343 MGa cells assessed as inhibition of cell survival after 24 hrs by colorimetric viability MTS assay. The class given is functional, cell-based. In a few lines: (§2)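 U343 cells were seeded ~4.5 × 10³/well, grown 24 h, then treated 24 h with 10 nM–100 μM compound; vehicle (DMSO or EtOH) was ≤1%. Viability by MTS conversion relative to control (100%). IC50 was taken as the concentration giving half-maximal survival inhibition. Duplicates, ≥3 experiments, mean ± SEM.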

Experiment [4] is filed under the species Homo sapiens. Described as §1. The class given is functional, cell-based. In a few lines:
as §2

The species entered for experiment [5] is Homo sapiens. In words: Induction of mitochondrial membrane depolarization in human U-343 MGa cells at 10 uM after 5 hrs by cell fluo-analyzer relative to control. The class given is functional, cell-based. In a few lines: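 U343 cells were seeded ~60 × 10³/well, grown 24 h, then treated 5 h with 10 μM compound; CCCP 3 μM for 15 min served as depolarized control. Floating and adherent cells were pooled and stained with MitoPotential dye for 20 min at rt, then 7-AAD for 5 min. Percent live, depolarized and dead cells was read on a Muse cytometer.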

The target of experiment [6] is Translocator protein (Rattus norvegicus) (UniProt P16257). In words: Displacement of [3H]PK11195 from TSPO in rat kidney mitochondrial membranes at 1 uM. The format is cell membranes. In short, it runs like this: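 Competition binding against 0.6 nM [³H]PK11195 in crude rat kidney mitochondrial membranes, 50 mM Tris–HCl pH 7.4. Six compound concentrations spanning 0.05 nM–20 μM, each in triplicate. IC50 from displacement curves, converted to Ki by Cheng–Prusoff. Percent inhibition taken at 1 μM. Values are mean ± SEM of three determinations.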
Chain of Translocator protein (Rattus norvegicus) (P16257 whole entry, looked up): as above

For experiment [7], the target named is Receptor-type tyrosine-protein kinase FLT3 (Homo sapiens) (UniProt P36888). In words: Inhibition of human FLT-3 kinase at 1 uM.
Chain of Receptor-type tyrosine-protein kinase FLT3 (Homo sapiens) (P36888 whole entry): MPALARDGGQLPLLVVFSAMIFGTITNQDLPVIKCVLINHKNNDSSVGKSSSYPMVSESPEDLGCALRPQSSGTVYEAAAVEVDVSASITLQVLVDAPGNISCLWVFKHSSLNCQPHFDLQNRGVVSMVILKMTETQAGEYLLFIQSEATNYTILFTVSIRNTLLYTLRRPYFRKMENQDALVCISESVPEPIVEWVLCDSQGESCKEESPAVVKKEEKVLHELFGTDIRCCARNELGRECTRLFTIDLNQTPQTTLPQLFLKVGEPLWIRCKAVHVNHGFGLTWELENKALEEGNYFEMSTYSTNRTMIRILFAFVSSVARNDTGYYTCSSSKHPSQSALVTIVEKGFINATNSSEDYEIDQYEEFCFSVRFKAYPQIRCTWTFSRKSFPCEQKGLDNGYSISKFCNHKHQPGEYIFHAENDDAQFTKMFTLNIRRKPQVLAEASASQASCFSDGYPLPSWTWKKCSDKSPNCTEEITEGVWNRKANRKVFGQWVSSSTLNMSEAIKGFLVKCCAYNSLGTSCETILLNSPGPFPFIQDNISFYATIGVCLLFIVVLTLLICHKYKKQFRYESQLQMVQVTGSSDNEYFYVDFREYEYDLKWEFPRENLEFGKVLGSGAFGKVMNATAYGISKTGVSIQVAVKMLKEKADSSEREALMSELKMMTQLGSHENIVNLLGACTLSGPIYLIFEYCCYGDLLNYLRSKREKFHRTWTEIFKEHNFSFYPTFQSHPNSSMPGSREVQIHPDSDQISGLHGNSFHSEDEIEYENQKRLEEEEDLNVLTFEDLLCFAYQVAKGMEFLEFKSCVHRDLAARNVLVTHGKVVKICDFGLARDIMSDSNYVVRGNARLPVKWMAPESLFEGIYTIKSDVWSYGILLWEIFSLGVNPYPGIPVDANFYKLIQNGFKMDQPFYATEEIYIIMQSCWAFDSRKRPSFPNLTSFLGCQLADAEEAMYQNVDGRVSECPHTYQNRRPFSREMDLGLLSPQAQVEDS
For experiment [8] the target is unchanged. In words: Inhibition of human FLT-3 kinase at 10 uM.
The target of experiment [9] is Platelet-derived growth factor receptor alpha (Homo sapiens) (UniProt P16234). In words: Inhibition of human PDGFRalpha kinase at 1 uM.
Experiment [10] concerns the target Vascular endothelial growth factor receptor 2 (Homo sapiens) (UniProt P35968). In words: Inhibition of human KDR kinase at 1 uM.
For experiment [11] the target is unchanged. In words: Inhibition of human KDR kinase at 10 uM.
Experiment [12] concerns the target Receptor tyrosine-protein kinase erbB-2 (Homo sapiens) (UniProt P04626). In words: Inhibition of human HER2/ErbB2 kinase at 1 uM.
The target is the same in experiment [13]. In words: Inhibition of human HER2/ErbB2 kinase at 10 uM.
Experiment [14] addresses Vascular endothelial growth factor receptor 1 (Homo sapiens) (UniProt P17948). In words: Inhibition of human FLT-1 kinase at 1 uM.
The target is the same in experiment [15]. In words: Inhibition of human FLT-1 kinase at 10 uM.
Experiment [16] is filed under the species Homo sapiens. In words: Agonist activity at GPCR in human U-343 MGa cell membrane assessed as increase in basal [35S]GTPgamma binding at 0.1 nM. The class given is functional, cell membranes.
For experiment [17], the species on record is Homo sapiens. In words: Agonist activity at GPCR in human U-343 MGa cell membrane assessed as increase in basal [35S]GTPgamma binding at 100 uM. The class given is functional, cell membranes.
Experiment [18] has as its target Tyrosine-protein kinase ABL1 (Homo sapiens) (UniProt P00519). In words: Inhibition of human Abl kinase at 1 uM.
Experiment [19] has the same target. In words: Inhibition of human Abl kinase at 10 uM.
The target in experiment [20] is Mast/stem cell growth factor receptor Kit (Homo sapiens) (UniProt P10721). In words: Inhibition of human c-kit kinase at 1 uM.
Chain of Mast/stem cell growth factor receptor Kit (Homo sapiens) (P10721 whole entry): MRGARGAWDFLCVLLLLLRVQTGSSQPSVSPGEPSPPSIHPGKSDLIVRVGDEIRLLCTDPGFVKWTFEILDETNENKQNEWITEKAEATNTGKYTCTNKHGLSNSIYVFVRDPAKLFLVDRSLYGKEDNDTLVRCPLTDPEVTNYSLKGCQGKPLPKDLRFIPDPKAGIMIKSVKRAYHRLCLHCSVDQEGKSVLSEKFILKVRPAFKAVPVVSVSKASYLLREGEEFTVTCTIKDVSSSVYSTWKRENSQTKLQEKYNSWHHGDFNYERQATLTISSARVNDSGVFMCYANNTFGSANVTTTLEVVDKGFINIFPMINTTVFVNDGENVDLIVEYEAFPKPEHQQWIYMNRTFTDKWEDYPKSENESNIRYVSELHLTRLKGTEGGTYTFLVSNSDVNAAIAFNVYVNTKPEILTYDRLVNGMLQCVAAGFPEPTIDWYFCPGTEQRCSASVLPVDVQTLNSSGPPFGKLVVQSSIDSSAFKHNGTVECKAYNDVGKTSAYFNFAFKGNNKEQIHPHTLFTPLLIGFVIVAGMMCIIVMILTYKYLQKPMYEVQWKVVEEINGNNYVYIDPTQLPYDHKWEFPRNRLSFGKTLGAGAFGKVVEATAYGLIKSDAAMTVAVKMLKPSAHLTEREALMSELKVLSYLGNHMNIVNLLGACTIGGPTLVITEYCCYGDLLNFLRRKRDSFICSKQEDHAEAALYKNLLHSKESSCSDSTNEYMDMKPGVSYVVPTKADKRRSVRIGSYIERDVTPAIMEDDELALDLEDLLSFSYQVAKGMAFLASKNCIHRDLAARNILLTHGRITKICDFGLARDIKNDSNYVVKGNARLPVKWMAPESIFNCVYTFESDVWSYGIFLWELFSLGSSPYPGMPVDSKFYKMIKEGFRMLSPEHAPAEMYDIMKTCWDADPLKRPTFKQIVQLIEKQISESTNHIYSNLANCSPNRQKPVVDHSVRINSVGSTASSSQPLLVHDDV
Experiment [21] has the same target. In words: Inhibition of human c-kit kinase at 10 uM.
For experiment [22], the target named is Epidermal growth factor receptor (Homo sapiens) (UniProt P00533). In words: Inhibition of human EGFR kinase at 1 uM.
For experiment [23] the target is unchanged. In words: Inhibition of human EGFR kinase at 10 uM.
Experiment [24] has as its target Platelet-derived growth factor receptor alpha (Homo sapiens) (UniProt P16234). In words: Inhibition of human PDGFRalpha kinase at 10 uM.
The target in experiment [25] is Platelet-derived growth factor receptor beta (Homo sapiens) (UniProt P09619). In words: Inhibition of human PDGFRbeta kinase at 1 uM.
Chain of Platelet-derived growth factor receptor beta (Homo sapiens) (P09619 whole entry): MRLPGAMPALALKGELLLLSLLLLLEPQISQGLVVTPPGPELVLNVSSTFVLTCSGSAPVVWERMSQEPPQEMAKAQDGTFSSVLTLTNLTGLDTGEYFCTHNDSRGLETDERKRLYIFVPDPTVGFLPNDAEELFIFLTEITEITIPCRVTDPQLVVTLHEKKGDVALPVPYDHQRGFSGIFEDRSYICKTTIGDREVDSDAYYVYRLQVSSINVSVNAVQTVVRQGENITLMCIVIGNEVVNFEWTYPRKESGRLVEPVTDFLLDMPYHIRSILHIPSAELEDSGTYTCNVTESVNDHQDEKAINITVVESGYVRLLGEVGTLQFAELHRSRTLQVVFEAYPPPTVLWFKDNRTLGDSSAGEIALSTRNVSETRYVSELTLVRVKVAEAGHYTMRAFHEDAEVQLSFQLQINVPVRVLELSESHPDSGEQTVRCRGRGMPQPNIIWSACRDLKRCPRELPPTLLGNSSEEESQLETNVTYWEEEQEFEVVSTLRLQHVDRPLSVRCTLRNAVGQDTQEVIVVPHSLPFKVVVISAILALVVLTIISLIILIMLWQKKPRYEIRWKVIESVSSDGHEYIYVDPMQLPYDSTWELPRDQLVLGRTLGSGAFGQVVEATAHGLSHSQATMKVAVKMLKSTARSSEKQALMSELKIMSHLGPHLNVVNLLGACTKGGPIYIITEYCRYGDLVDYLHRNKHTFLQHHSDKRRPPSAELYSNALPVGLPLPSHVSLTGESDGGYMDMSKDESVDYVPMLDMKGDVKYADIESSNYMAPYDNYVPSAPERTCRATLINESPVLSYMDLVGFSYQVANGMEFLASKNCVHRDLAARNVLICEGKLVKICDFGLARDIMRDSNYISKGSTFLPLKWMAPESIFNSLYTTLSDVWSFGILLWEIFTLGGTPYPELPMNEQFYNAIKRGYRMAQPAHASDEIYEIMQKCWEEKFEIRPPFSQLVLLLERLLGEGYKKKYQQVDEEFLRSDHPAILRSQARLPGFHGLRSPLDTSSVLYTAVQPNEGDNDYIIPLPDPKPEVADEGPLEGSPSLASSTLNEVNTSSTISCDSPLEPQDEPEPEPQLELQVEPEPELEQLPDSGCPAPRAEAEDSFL
Experiment [26] shares this target. In words: Inhibition of human PDGFRbeta kinase at 10 uM.
The target of experiment [27] is Protein kinase C beta type (Homo sapiens) (UniProt P05771). In words: Inhibition of human PKCbeta1 at 1 uM.
Chain of Protein kinase C beta type (Homo sapiens) (P05771 2-671 limits assumed): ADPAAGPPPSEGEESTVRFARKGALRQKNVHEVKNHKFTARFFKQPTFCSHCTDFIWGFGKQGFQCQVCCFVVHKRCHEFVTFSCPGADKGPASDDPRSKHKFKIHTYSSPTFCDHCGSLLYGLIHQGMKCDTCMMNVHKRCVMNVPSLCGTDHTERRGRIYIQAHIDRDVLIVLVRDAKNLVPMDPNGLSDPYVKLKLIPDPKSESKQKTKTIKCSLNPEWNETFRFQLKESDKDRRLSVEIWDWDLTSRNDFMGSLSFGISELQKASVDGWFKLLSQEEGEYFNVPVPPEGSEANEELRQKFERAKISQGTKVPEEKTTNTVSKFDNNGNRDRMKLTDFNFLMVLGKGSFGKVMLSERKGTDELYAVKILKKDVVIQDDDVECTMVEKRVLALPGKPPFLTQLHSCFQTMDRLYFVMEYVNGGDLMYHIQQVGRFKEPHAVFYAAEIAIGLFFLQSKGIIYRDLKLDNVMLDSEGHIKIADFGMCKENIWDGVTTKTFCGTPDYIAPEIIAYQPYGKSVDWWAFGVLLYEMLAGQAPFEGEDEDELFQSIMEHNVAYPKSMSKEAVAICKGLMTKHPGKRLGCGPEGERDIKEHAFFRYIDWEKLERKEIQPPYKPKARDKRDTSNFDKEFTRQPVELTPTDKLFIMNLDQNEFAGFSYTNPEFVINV
Experiment [28] shares this target. In words: Inhibition of human PKCbeta1 at 10 uM.
Experiment [29] shares this target. In words: Inhibition of human PKCbeta2 at 1 uM.
Experiment [30] has the same target. In words: Inhibition of human PKCbeta2 at 10 uM.
Experiment [31] concerns the target Proto-oncogene tyrosine-protein kinase receptor Ret (Homo sapiens) (UniProt P07949). In words: Inhibition of human Ret kinase at 1 uM.
For experiment [32] the target is unchanged. In words: Inhibition of human Ret kinase at 10 uM.
Experiment [33] addresses Serine/threonine-protein kinase mTOR (Homo sapiens) (UniProt P42345). In words: Inhibition of human mTOR kinase at 1 uM.
Experiment [34] shares this target. In words: Inhibition of human mTOR kinase at 10 uM.
The nature of experiment [35]: Cytotoxicity against human U-343 MGa cells assessed as inhibition of cell survival at 100 uM after 24 hrs by colorimetric viability MTS assay. The class given is functional. In a few lines: as §2
For experiment [36], the species on record is Homo sapiens. In words: Induction of mitochondrial membrane depolarization in human U-343 MGa cells at 3 uM for 15 mins by cell fluo-analyzer relative to control. The format is functional, cell-based. In a few lines: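 U343 cells were grown at 37 °C and 5% CO₂ in EMEM with 10% FBS, seeded at ~60 × 10³ cells/well and grown 24 h. They were then exposed to the uncoupler as a depolarized positive control. Floating and adherent cells were pooled and stained with MitoPotential dye (20 min, rt), then with 7-AAD (5 min). The Muse cytometer gave % live, depolarized and dead cells.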

Chain of Tyrosine-protein kinase ABL1 (Homo sapiens) (P00519 whole entry): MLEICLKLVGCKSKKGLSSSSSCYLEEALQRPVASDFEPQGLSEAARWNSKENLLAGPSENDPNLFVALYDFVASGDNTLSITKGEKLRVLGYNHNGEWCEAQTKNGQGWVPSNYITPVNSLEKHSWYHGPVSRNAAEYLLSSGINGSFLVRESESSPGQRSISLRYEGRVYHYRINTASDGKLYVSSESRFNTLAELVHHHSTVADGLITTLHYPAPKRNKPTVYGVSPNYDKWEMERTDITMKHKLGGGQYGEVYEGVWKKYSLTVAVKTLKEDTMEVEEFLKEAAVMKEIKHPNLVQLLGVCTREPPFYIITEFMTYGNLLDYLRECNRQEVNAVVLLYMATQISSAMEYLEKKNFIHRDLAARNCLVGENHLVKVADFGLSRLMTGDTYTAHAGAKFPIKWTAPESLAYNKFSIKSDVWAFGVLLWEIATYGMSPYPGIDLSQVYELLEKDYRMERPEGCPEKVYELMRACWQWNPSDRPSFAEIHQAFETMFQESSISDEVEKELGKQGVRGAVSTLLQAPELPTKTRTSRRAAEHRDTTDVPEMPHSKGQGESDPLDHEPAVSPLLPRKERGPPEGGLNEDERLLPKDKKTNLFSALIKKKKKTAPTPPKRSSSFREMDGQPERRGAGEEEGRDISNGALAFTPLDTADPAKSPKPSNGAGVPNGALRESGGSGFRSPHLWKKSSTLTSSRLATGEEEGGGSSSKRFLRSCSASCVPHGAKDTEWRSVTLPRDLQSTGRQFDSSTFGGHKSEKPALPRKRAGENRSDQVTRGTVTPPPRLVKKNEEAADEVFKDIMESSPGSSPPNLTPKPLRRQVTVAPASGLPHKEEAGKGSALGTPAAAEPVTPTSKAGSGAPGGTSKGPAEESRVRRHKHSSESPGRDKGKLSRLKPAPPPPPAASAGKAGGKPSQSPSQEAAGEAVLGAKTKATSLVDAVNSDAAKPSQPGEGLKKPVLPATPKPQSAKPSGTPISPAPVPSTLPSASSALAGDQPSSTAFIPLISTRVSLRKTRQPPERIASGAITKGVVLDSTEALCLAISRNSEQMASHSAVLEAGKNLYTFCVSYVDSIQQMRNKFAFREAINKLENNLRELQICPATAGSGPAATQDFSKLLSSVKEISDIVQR

Broadly, the pKi is −log10 of the Ki, conventionally taken in molar units. Low readings indicate a high Ki, high ones a low Ki. As for `CCN(Cc1ccccc1)C(=O)c1nc(-c2ccc(F)cc2)c2ccccc2n1`, the pKi at Translocator protein was 8.77.
`CCN(Cc1ccc(OC)cc1)C(=O)c1nc(-c2ccccc2)c2ccccc2n1`: the pKi on Translocator protein is 8.56.
For the molecule `CCCCCCN(CCCCCC)C(=O)c1nc(-c2ccccc2)c2cc(Cl)ccc2n1`, the result in the experiment filed under Homo sapiens [1] was inactive.
As for `CCC(C)N(C)C(=O)c1nc(-c2ccccc2)c2cc(Cl)ccc2n1` (stereo not given), in the experiment filed under Homo sapiens [1], the outcome was inactive.
The molecule `CCN(Cc1ccccc1)C(=O)c1nc(-c2ccc(C)cc2)c2ccccc2n1` gave a pKi on Translocator protein of 8.83.
Same read-out and setting: the same measure for `CCN(Cc1ccc(C(=O)O)cc1)C(=O)c1nc(-c2ccccc2)c2ccccc2n1`: 6.14.
In the case of `CCCCCCN(CCCCCC)C(=O)c1nc(-c2ccc(Cl)cc2)c2ccccc2n1`, in the experiment filed under Homo sapiens [1], the outcome was inactive.
Broadly, the inhibition is how much of the control response was suppressed. Usually pIC50 stands for −log10 of the IC50, conventionally taken in molar units. With `CCCCCCN(CCCCCC)C(=O)c1nc(-c2ccccc2)c2ccccc2n1`, in the experiment filed under Homo sapiens [1], the result was inactive. The inhibition entry in the experiment listed under Homo sapiens [2] is “Active”. In addition, in [3], the pIC50 was 4.75. Besides, the inhibition entry in the experiment filed under Homo sapiens [4] was “Dose-dependent effect”. In the experiment filed under Homo sapiens [5], the result was Active.
With `CCN(Cc1ccccc1)C(=O)c1nc(-c2ccc(Cl)cc2)c2ccccc2n1`, on Translocator protein, the pKi is 9.12.
`CN(Cc1ccccc1)C(=O)c1nc(-c2ccc(Cl)cc2)c2ccccc2n1` gave a pKi at Translocator protein of 8.21.
As for `CCN(Cc1ccccc1)C(=O)c1nc(-c2ccccc2F)c2ccccc2n1`, the pKi at Translocator protein was 9.05.
On Translocator protein, `CCN(Cc1ccc(C)cc1)C(=O)c1nc(-c2ccccc2)c2ccccc2n1` had a pKi of 8.59.
For the molecule `CCCCCN(CCCCC)C(=O)c1nc(-c2ccccc2)c2ccccc2n1`, the result in the experiment filed under Homo sapiens [1] was inactive.
In turn, `CN(Cc1ccccc1)C(=O)c1nc(-c2ccccc2F)c2ccccc2n1` had a pKi at Translocator protein of 8.95.
In turn, `O=C(NCc1ccccc1)c1nc(-c2ccccc2Cl)c2ccccc2n1` had an inhibition in [6] of 16%.
Molecule `CCN(Cc1ccccc1)C(=O)c1nc(-c2ccccc2)c2cc(Cl)ccc2n1` showed a pKi on Translocator protein of 7.61.
On Translocator protein, `CCN(Cc1ccccc1)C(=O)c1nc(-c2ccccc2Cl)c2ccccc2n1` had a pKi of 9.63.
On to `CCN(Cc1ccccc1)C(=O)c1nc(-c2ccccc2)c2ccccc2n1`, for which the pKi on Translocator protein is 8.95.
On the same count and under the same terms, the same measure for `CN(Cc1ccccc1)C(=O)c1nc(-c2ccccc2)c2ccccc2n1`: 8.40.
Turning to `CCC(C)N(C)C(=O)c1nc(-c2ccc(Cl)cc2)c2ccccc2n1` (stereo not given), the outcome in the experiment filed under Homo sapiens [1] was inactive.
For `CCN(Cc1ccc(C)cc1)C(=O)c1nc(-c2ccccc2Cl)c2ccccc2n1`, the inhibition entry in experiment [7], in [8], in [9], in experiment [10], in experiment [11] and in experiment [12] was “inactive” in each case. The inhibition entry in experiment [13], in experiment [14], in experiment [15], in [18], in experiment [19] and in experiment [20] was “inactive” throughout. Besides, the inhibition result in [21], in [22], in experiment [23], in experiment [24], in experiment [25] and in [26] was “inactive” each time. Moreover, the inhibition entry in experiment [27], in experiment [28], in [29], in experiment [30], in experiment [31] and in [32] was “inactive” each time. In addition, the inhibition result in [33] and in experiment [34] was “inactive” in each case. This molecule had a pKi at Translocator protein of 9.31. Besides, the inhibition result in the experiment filed under Homo sapiens [2] was “Active”. The pIC50 in experiment [3] was 4.82. In addition, the inhibition entry in the experiment listed under Homo sapiens [4] is “Dose-dependent effect”. The result in the experiment listed under Homo sapiens [5] was Active. For the same molecule, the outcome in the experiment listed under Homo sapiens [16] and in the experiment listed under Homo sapiens [17] was inactive.
Regarding `CCC(C)N(C)C(=O)c1nc(-c2ccccc2)c2ccccc2n1` (stereo not given), in the experiment filed under Homo sapiens [1], the outcome was inactive.
In the case of `CCOC(=O)c1ccc(CN(CC)C(=O)c2nc(-c3ccccc3)c3ccccc3n2)cc1`, the pKi at Translocator protein is 8.44.
Consider `O=C(NCc1ccccc1)c1nc(-c2ccccc2)c2ccccc2n1`, for which, in experiment [6], the inhibition was found to be 41%.
For the molecule `CCN(Cc1ccc(O)cc1)C(=O)c1nc(-c2ccccc2)c2ccccc2n1`, the pKi on Translocator protein is 8.06.
On the same count and under the same terms, the same measure for `CN(Cc1ccccc1)C(=O)c1cc2ccccc2c(-c2ccccc2Cl)n1`: 9.35.
In the case of `CCC(C)N(C)C(=O)c1cc2ccccc2c(-c2ccccc2Cl)n1` (stereo not given) [PK-11195], in experiment [35], the inhibition at 100 µM stood at 40%. The outcome in the experiment filed under Homo sapiens [5] was Active.
For `CCCCN(CCCC)C(=O)c1nc(-c2ccccc2)c2ccccc2n1`, the result in the experiment filed under Homo sapiens [1] was inactive.
On the same count and under the same terms, the same measure for `CCCCCCN(CCCCCC)C(=O)c1nc(-c2ccccc2Cl)c2ccccc2n1`: “inactive”.
`CCN(Cc1ccc([N+](=O)[O-])cc1)C(=O)c1nc(-c2ccccc2)c2ccccc2n1`: the pKi at Translocator protein is 8.38.
Take `CCC(C)N(C)C(=O)c1nc(-c2ccccc2Cl)c2ccccc2n1` (stereo not given): the result in the experiment filed under Homo sapiens [1] was inactive.
The molecule `CCN(Cc1ccc(C)cc1)C(=O)c1nc(-c2ccccc2F)c2ccccc2n1` gave a pKi on Translocator protein of 9.22.
With `N#CC(C#N)=NNc1cccc(Cl)c1`, the outcome in the experiment filed under Homo sapiens [36] was Active.
